Active and inactive are the calls of the source. The calls are words filed in the database; no cut-off is given here.
What was measured:
[1] = system: Lu1; assay: Cytotoxicity against human Lu1 cells; type: functional; conditions: read-out: ED50 (the source's name)
[2] = system: LNCaP; assay: Cytotoxicity against human LNCaP cells; type: functional; conditions: read-out: ED50 (the source's name)
[3] = system: MCF7; assay: Cytotoxicity against human MCF7 cells; type: functional; conditions: read-out: ED50 (the source's name)
[4] = system: P388; assay: Antitumor activity against mouse P388 lymphocytic leukemia model at 15 mg/kg, ip relative to control; type: functional; conditions: route intraperitoneal
Method in brief: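 Murine P388 lymphocytic leukemia in vivo. Compound given by intraperitoneal injection at 15 mg/kg/injection. Activity expressed as T/C (%) relative to control.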

[5] = Antitumor activity against human A2780S cells xenografted in mouse at 3 mg/kg relative to control; type: functional, A2780
Method in brief: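 Mice bearing human A2780S ovarian carcinoma xenografts; dosed at 3 mg/kg/injection; activity read out as log cell kill versus control; run per a previously published protocol.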

[6] = system: MCF7; assay: Inhibition of human MCF7 cells propagated in hollow fibers via intraperitoneal site of immunodeficient mouse at 6.25 to 50 mg/kg after 3 to 6 days; type: functional; conditions: dose mg/kg 6.25-50
Method in brief: (§1)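 Lu1, LNCaP or MCF-7 cells in hollow fibers implanted subcutaneously or intraperitoneally in immunodeficient mice. Dosing was once daily by intraperitoneal injection at 6.25, 12.5, 25 or 50 mg/kg on days 3–6 after implantation. Growth inhibition was measured against vehicle-treated animals.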

[7] = system: Lu1; assay: Inhibition of human Lu1 cells propagated in hollow fibers via intraperitoneal site of immunodeficient mouse at 6.25 to 50 mg/kg after 3 to 6 days; type: functional, organism-based; method in brief: as §1
[8] = system: LNCaP; assay: Inhibition of human LNCaP cells propagated in hollow fibers via intraperitoneal site of immunodeficient mouse at 6.25 to 50 mg/kg after 3 to 6 days; type: functional, organism-based; method in brief: as §1
[9] = system: MCF7; assay: Inhibition of human MCF7 cells propagated in hollow fibers via subcutaneous site of immunodeficient mouse at 6.25 to 50 mg/kg after 3 to 6 days; type: functional, organism-based; method in brief: as §1
[10] = system: Lu1; assay: Inhibition of human Lu1 cells propagated in hollow fibers via subcutaneous site of immunodeficient mouse at 6.25 to 50 mg/kg after 3 to 6 days; type: functional, organism-based; method in brief: as §1
[11] = system: LNCaP; assay: Inhibition of human LNCaP cells propagated in hollow fibers via subcutaneous site of immunodeficient mouse at 6.25 to 50 mg/kg after 3 to 6 days; type: functional, organism-based; method in brief: as §1

Row | Structure (SMILES) | EC50 ([1]; Homo sapiens, Lu1) [µM] | EC50 ([2]; Homo sapiens, LNCaP) [µM] | EC50 ([3]; Homo sapiens, MCF7) [µM] | also measured
1 | CCCCCCCCCCCCC[C@@H]1C[C@@H](OC(=O)[C@@]23CC[C@@](C)(C(=O)O2)C3(C)C)C[C@]2(CCC3(C=CC(=O)C=C3)O2)O1 | 4 | 3 | 3.2 | –
2 | CCCCCCCCCCCCC[C@@H]1CC(=O)C[C@]2(CCC3(C=CC(=O)C=C3)O2)O1 | 30.5 | 22.1 | 7.5 | –
3 | CCCCCCCCCCCCC[C@@H]1C[C@@H](OC(=O)c2cc(F)c(Cl)nc2Cl)C[C@]2(CCC3(C=CC(=O)C=C3)O2)O1 | 22.2 | 17.9 | 14.6 | –
4 | CCCCCCCCCCCCC[C@@H]1C[C@@H](OC(=O)c2ccc(Br)cc2)C[C@]2(CCC3(C=CC(=O)C=C3)O2)O1 | 1.3 | 0.8 | 0.7 | –
5 | CCCCCCCCCCCCC[C@@H]1C[C@@H](O)C[C@@]2(CCC3(C=CC(=O)C=C3)O2)O1 [ACULEATINS B] | 3.1 | 1.2 | 1.9 | –
6 | CCCCCCCCCCCCC[C@@H]1C[C@@H](O)C[C@]2(CCC3(C=CC(=O)C=C3)O2)O1 [ACULEATIN A] | 1 | 0.5 | 0.2 | T/C [4]: 122%; LCK [5]: 0.4; Inhibition [6]: 10%; Activity [7]: inactive; Activity [8]: inactive; Activity [9]: inactive; Activity [10]: inactive; Activity [11]: inactive
7 | CCCCCCCCCCC[C@@H]1C[C@@H](O)C[C@]2(CCC3(C=CC(=O)C=C3)O2)O1 (relative stereo) [ACULEATIN F] | 1 | 0.7 | 0.5 | –
8 | CCCCCCCCCCCCC[C@@H]1C[C@@H](O)C[C@@]2(CC[C@]3(C=CC(=O)C[C@@H]3O)O2)O1 (relative stereo) [ACULEATOL E] | 1.8 | 4.4 | 3.9 | –
9 | CCCCCCCCCCCCC[C@@H]1C[C@@H](OC(=O)c2c(Cl)c(Cl)c(Cl)c(Cl)c2C(=O)O)C[C@]2(CCC3(C=CC(=O)C=C3)O2)O1 | 12.8 | 5.8 | 4.8 | –
10 | CCCCCCCCCCCCC[C@@H]1C[C@@H](OC(=O)COCC(=O)O)C[C@]2(CCC3(C=CC(=O)C=C3)O2)O1 | 3.4 | 1.9 | 1.3 | –
11 | CCCCCCCCCCCCC[C@@H]1C[C@@H](OC(C)=O)C[C@@]2(CCC3(C=CC(=O)C=C3)O2)O1 | 5.7 | 2.2 | 3.5 | –
12 | CCCCCCCCCCCCCCC[C@@H](O)CC1(OC)CCC2(C=CC(=O)C=C2)O1 (stereo in doubt; 7) | 0.5 | 0.9 | 0.7 | –
13 | CCCCCCCCCCC[C@@H]1C[C@H](O)C[C@@]2(CCC3(C=CC(=O)C=C3)O2)O1 (relative stereo) [ACULEATIN E] | 1.8 | 1.8 | 0.5 | –
14 | CCCCCCCCCCCCC[C@@H]1C[C@@H](OC(C)=O)C[C@]2(CCC3(C=CC(=O)C=C3)O2)O1 | 2.6 | 1.1 | 1.5 | –
15 | CCCCCCCCCCCCCCC[C@@H](O)CC1(OC)CCC2(C=CC(=O)C=C2)O1 (stereo in doubt; 6) | – | – | – | EC50 [1]: 0.9 µM; EC50 [2]: 0.7 µM; EC50 [3]: 0.9 µM
16 | CCCCCCCCCCCCC[C@@H]1C[C@@H](OC(=O)c2c(Br)c(Br)c(Br)c(Br)c2C(=O)O)C[C@]2(CCC3(C=CC(=O)C=C3)O2)O1 | 10.3 | 5.1 | 4.7 | –
